Assay results taken from ChEMBL document CHEMBL3804761, “Synthesis of a stable and orally bioavailable englerin analogue” (Bioorg Med Chem Lett, 2016).

Assays:
Type in all cases: functional
[1] = system: SK-MEL-5; assay: Growth inhibition of human SK-MEL-5 cells incubated for 48 hrs by sulforhodamine B assay; conditions: SK-MEL-5, 48 h; for TGI: read-out: pTGI (converted)
Method in brief: (§1)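 NCI 60-cell-line panel, standard protocol. Cells exposed to compound for two days, growth read by sulforhodamine B staining. Tested at five 10-fold dilutions, top concentration 100 µM, to give dose-response curves.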

[2] = system: ACHN; assay: Growth inhibition of human ACHN cells assessed as cell growth at 10 uM incubated for 48 hrs by sulforhodamine B assay relative to control; conditions: read-out: Activity
Method in brief: (§2)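 Run in the standard NCI 60-cell-line screen. Cells were exposed to drug for two days, and the read-out was sulforhodamine B staining. Compound was tested at a single final concentration of 10 µM in every line, and results are reported as growth percent.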

[3] = system: KM12; assay: Growth inhibition of human KM12 cells incubated for 48 hrs by sulforhodamine B assay; conditions: KM12, 48 h; for TGI: read-out: pTGI (converted); method in brief: as §1
[4] = Growth inhibition of human COLO205 cells incubated for 48 hrs by sulforhodamine B assay; conditions: COLO 205, 48 h; for CC50: read-out: pLC50 (the source's name) (converted); for TGI: read-out: pTGI (converted); method in brief: as §1
[5] = system: MDA-MB-468; assay: Growth inhibition of human MDA-MB-468 cells assessed as cell growth at 10 uM incubated for 48 hrs by sulforhodamine B assay relative to control; conditions: MDA-MB-468, 48 h, read-out: Activity; method in brief: as §2
[6] = system: ACHN; assay: Growth inhibition of human ACHN cells incubated for 48 hrs by sulforhodamine B assay; conditions: for TGI: read-out: pTGI (converted); method in brief: as §1
[7] = Growth inhibition of human PC3 cells assessed as cell growth at 10 uM incubated for 48 hrs by sulforhodamine B assay relative to control; conditions: PC-3, 48 h, read-out: Activity; method in brief: as §2
[8] = Growth inhibition of human SF295 cells assessed as cell growth at 10 uM incubated for 48 hrs by sulforhodamine B assay relative to control; conditions: SF-295, 48 h, read-out: Activity; method in brief: as §2
[9] = system: MCF7; assay: Growth inhibition of human MCF7 cells incubated for 48 hrs by sulforhodamine B assay; conditions: MCF7, 48 h; for CC50: read-out: pLC50 (the source's name) (converted); for TGI: read-out: pTGI (converted); method in brief: as §1
[10] = system: Malme-3M; assay: Growth inhibition of human MALME-3M cells assessed as cell growth at 10 uM incubated for 48 hrs by sulforhodamine B assay relative to control; conditions: read-out: Activity; method in brief: as §2
[11] = system: SR; assay: Growth inhibition of human SR cells assessed as cell growth at 10 uM incubated for 48 hrs by sulforhodamine B assay relative to control; conditions: read-out: Activity; method in brief: as §2
[12] = system: U-251; assay: Growth inhibition of human U251 cells assessed as cell growth at 10 uM incubated for 48 hrs by sulforhodamine B assay relative to control; conditions: U-251, 48 h, read-out: Activity
Method in brief: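 NCI 60-cell line standard protocol, one-dose screen: single final concentration 10 µM, 2-day drug exposure, sulforhodamine B (SRB) endpoint; read-out is growth percent relative to untreated control.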

[13] = system: SK-MEL-2; assay: Growth inhibition of human SK-MEL-2 cells assessed as cell growth at 10 uM incubated for 48 hrs by sulforhodamine B assay relative to control; conditions: SK-MEL-2, 48 h, read-out: Activity; method in brief: as §2
[14] = Growth inhibition of human SW620 cells assessed as cell growth at 10 uM incubated for 48 hrs by sulforhodamine B assay relative to control; conditions: SW-620, 48 h, read-out: Activity; method in brief: as §2
[15] = Growth inhibition of human HCC2998 cells incubated for 48 hrs by sulforhodamine B assay; conditions: HCC 2998, 48 h; for TGI: read-out: pTGI (converted); method in brief: as §1
[16] = system: CCRF-CEM; assay: Growth inhibition of human CCRF-CEM cells incubated for 48 hrs by sulforhodamine B assay; conditions: for CC50: read-out: pLC50 (the source's name) (converted); for TGI: read-out: pTGI (converted); method in brief: as §1
[17] = system: NCI-H226; assay: Growth inhibition of human NCI-H226 cells incubated for 48 hrs by sulforhodamine B assay; conditions: NCI-H226, 48 h; for TGI: read-out: pTGI (converted); method in brief: as §1
[18] = system: M14; assay: Growth inhibition of human M14 cells assessed as cell growth at 10 uM incubated for 48 hrs by sulforhodamine B assay relative to control; conditions: M14, 48 h, read-out: Activity; method in brief: as §2
[19] = Growth inhibition of human UACC62 cells incubated for 48 hrs by sulforhodamine B assay; conditions: UACC-62, 48 h; for TGI: read-out: pTGI (converted)
Method in brief: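 Tested in the standard NCI 60-cell-line protocol with two-day drug exposure and a sulforhodamine B endpoint. Compounds were first screened at a single final concentration of 10 µM, reported as growth percent. They were then run as five 10-fold dilutions starting from a high concentration of 100 µM to give dose-response curves.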

[20] = system: A498; assay: Growth inhibition of human A498 cells assessed as cell growth at 10 uM incubated for 48 hrs by sulforhodamine B assay relative to control; conditions: A498, 48 h, read-out: Activity
[21] = system: MDA-MB-231; assay: Growth inhibition of human MDA-MB-231 cells assessed as cell growth at 10 uM incubated for 48 hrs by sulforhodamine B assay relative to control; conditions: MDA-MB-231, 48 h, read-out: Activity; method in brief: as §2
[22] = system: NCI-H23; assay: Growth inhibition of human NCI-H23 cells incubated for 48 hrs by sulforhodamine B assay; conditions: NCI-H23, 48 h; for TGI: read-out: pTGI (converted); method in brief: as §1
[23] = system: NCI-H322M; assay: Growth inhibition of human NCI-H322M cells incubated for 48 hrs by sulforhodamine B assay; conditions: for TGI: read-out: pTGI (converted); method in brief: as §1
[24] = system: K562; assay: Growth inhibition of human K562 cells assessed as cell growth at 10 uM incubated for 48 hrs by sulforhodamine B assay relative to control; conditions: K562, 48 h, read-out: Activity; method in brief: as §2
[25] = Growth inhibition of human RXF393 cells incubated for 48 hrs by sulforhodamine B assay; conditions: RXF 393, 48 h; for CC50: read-out: pLC50 (the source's name) (converted); for TGI: read-out: pTGI (converted)
Method in brief: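 Run in the NCI 60-cell-line protocol, with 2-day drug exposure and sulforhodamine B read-out. Dose-response testing used five 10-fold dilutions starting from a high concentration of 100 µM.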

[26] = system: SK-MEL-28; assay: Growth inhibition of human SK-MEL-28 cells incubated for 48 hrs by sulforhodamine B assay; conditions: SK-MEL-28, 48 h; for TGI: read-out: pTGI (converted); method in brief: as §1
[27] = Growth inhibition of human DU145 cells incubated for 48 hrs by sulforhodamine B assay; conditions: DU-145, 48 h; for CC50: read-out: pLC50 (the source's name) (converted); for TGI: read-out: pTGI (converted); method in brief: as §1
[28] = Growth inhibition of human HCC2998 cells assessed as cell growth at 10 uM incubated for 48 hrs by sulforhodamine B assay relative to control; conditions: HCC 2998, 48 h, read-out: Activity
Method in brief: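 Single-dose screen in the NCI 60-cell-line panel at one final concentration of 10 µM. Two-day drug exposure with a sulforhodamine B endpoint. Values are growth percent for each cell line.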

CC(C)[C@@]12C[C@@H](NC(=O)CO)[C@@](C)(O1)[C@@H]1CC[C@@H](C)[C@H]1[C@@H]2OC(=O)/C=C/C1CCCCC1
GI50 [1]: > 44.7 µM
LC50 [1]: > 44.7 µM
TGI [1]: > 44.7 µM
growth at 10 µM [2]: 99.9%
GI50 [3]: > 44.7 µM
LC50 [3]: > 44.7 µM
TGI [3]: > 44.7 µM
GI50 [4]: > 44.7 µM
CC50 [4]: > 44.7 µM
TGI [4]: > 44.7 µM
growth at 10 µM [5]: 97.5%
GI50 [6]: 17 µM
LC50 (concentration killing 50% of cells) [6]: > 44.7 µM
TGI [6]: > 44.7 µM
growth at 10 µM [7]: 106%
growth at 10 µM [8]: 86.3%
GI50 [9]: > 44.7 µM
CC50 [9]: > 44.7 µM
TGI [9]: > 44.7 µM
growth at 10 µM [10]: 109%
growth at 10 µM [11]: 93.2%
growth at 10 µM [12]: 98.1%
growth at 10 µM [13]: 99.2%
growth at 10 µM [14]: 102%
GI50 [15]: > 44.7 µM
LC50 [15]: > 44.7 µM
TGI [15]: > 44.7 µM
GI50 [16]: > 44.7 µM
CC50 [16]: > 44.7 µM
TGI [16]: > 44.7 µM
GI50 [17]: > 44.7 µM
LC50 [17]: > 44.7 µM
TGI [17]: > 44.7 µM
growth at 10 µM [18]: 104%
GI50 [19]: > 44.7 µM
LC50 (lethal concentration, 50% net cell kill) [19]: > 44.7 µM
TGI [19]: > 44.7 µM
growth at 10 µM [20]: 41%
growth at 10 µM [21]: 107%
GI50 [22]: > 44.7 µM
LC50 [22]: > 44.7 µM
TGI [22]: > 44.7 µM
GI50 [23]: > 44.7 µM
LC50 [23]: > 44.7 µM
TGI [23]: > 44.7 µM
growth at 10 µM [24]: 96.5%
GI50 [25]: 13.8 µM
CC50 [25]: > 44.7 µM
TGI [25]: > 44.7 µM
GI50 [26]: > 44.7 µM
LC50 [26]: > 44.7 µM
TGI [26]: > 44.7 µM
GI50 [27]: > 44.7 µM
CC50 [27]: > 44.7 µM
TGI [27]: > 44.7 µM

CC(C)[C@@]12C[C@@H](NC(=O)CF)[C@@](C)(O1)[C@@H]1CC[C@@H](C)[C@H]1[C@@H]2OC(=O)/C=C/c1ccccc1
growth at 10 µM [2]: 105%
growth at 10 µM [7]: 84%
growth at 10 µM [8]: 105%
growth at 10 µM [10]: 106%
growth at 10 µM [11]: 85.5%
growth at 10 µM [28]: 107%
growth at 10 µM [12]: 106%
growth at 10 µM [13]: 117%
growth at 10 µM [14]: 101%
growth at 10 µM [18]: 96.7%
growth at 10 µM [20]: 83%
growth at 10 µM [21]: 102%
growth at 10 µM [24]: 106%

CC(C)[C@@]12C[C@@H](NC(=O)CO)[C@@](C)(O1)[C@@H]1CC[C@@H](C)[C@H]1[C@@H]2OC(=O)/C=C/c1ccccc1
GI50 [1]: 12.9 µM
LC50 [1]: > 50.1 µM
TGI [1]: 42.7 µM
growth at 10 µM [2]: 8.01%
GI50 [3]: 20 µM
LC50 [3]: > 50.1 µM
TGI [3]: > 50.1 µM
GI50 [4]: 10.7 µM
CC50 [4]: > 50.1 µM
TGI [4]: 26.3 µM
growth at 10 µM [5]: 91.3%
GI50 [6]: 3.98 µM
LC50 (concentration killing 50% of cells) [6]: > 50.1 µM
TGI [6]: 35.5 µM
growth at 10 µM [7]: 77.5%
growth at 10 µM [8]: 90.6%
GI50 [9]: 14.5 µM
CC50 [9]: > 50.1 µM
TGI [9]: > 50.1 µM
growth at 10 µM [10]: 95.2%
growth at 10 µM [11]: 79.1%
growth at 10 µM [12]: 92.3%
growth at 10 µM [13]: 101%
growth at 10 µM [14]: 109%
GI50 [15]: 15.8 µM
LC50 [15]: > 50.1 µM
TGI [15]: > 50.1 µM
GI50 [16]: 14.1 µM
CC50 [16]: > 50.1 µM
TGI [16]: > 50.1 µM
GI50 [17]: 25.1 µM
LC50 [17]: > 50.1 µM
TGI [17]: > 50.1 µM
growth at 10 µM [18]: 103%
GI50 [19]: 15.1 µM
LC50 (lethal concentration, 50% net cell kill) [19]: > 50.1 µM
TGI [19]: > 50.1 µM
growth at 10 µM [20]: -15.2%
growth at 10 µM [21]: 97.2%
GI50 [22]: 14.8 µM
LC50 [22]: > 50.1 µM
TGI [22]: > 50.1 µM
GI50 [23]: > 50.1 µM
LC50 [23]: > 50.1 µM
TGI [23]: > 50.1 µM
growth at 10 µM [24]: 86.6%
GI50 [25]: 2.09 µM
CC50 [25]: > 50.1 µM
TGI [25]: 24.5 µM
GI50 [26]: 20.9 µM
LC50 [26]: > 50.1 µM
TGI [26]: > 50.1 µM
GI50 [27]: 25.1 µM
CC50 [27]: > 50.1 µM
TGI [27]: > 50.1 µM
